Measurements reported in ChEMBL document CHEMBL1144887, “Indanylidenes. 1. Design and synthesis of (E)-2-(4,6-difluoro-1-indanylidene)acetamide, a potent, centrally acting muscle relaxant with antiinflammatory and analgesic activity” (J Med Chem, 2003).

Tests used:
Type in all cases: functional
Mus musculus [1] = assay: (§1) Percent effect profile muscle relaxation at 100 mg/kg by intraperitoneal administration in mouse using Straub-tail (ST) assay; conditions: ip
Outline: (§2)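 Mouse morphine-induced Straub tail assay, scoring inhibition of sacro-coccygeus dorsalis contraction. Single ip dose of 100 mg/kg; percent effect reported. Compounds above 50% inhibition were then tested orally.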

Rattus norvegicus [2] = assay: Percent inhibition for analgesic activity by trypsin-induced hyperalgesia assay at 20 mg/kg by oral administration in rats.
Outline: (§3)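 Rat trypsin-induced hyperalgesia (mild analgesia). Percent inhibition at a single oral dose of 20 mg/kg. Each compound tested two or three times; average variation approximately 5%.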

Mus musculus [3] = assay: as §1; conditions: ip; outline: as §2; remark: listed apart in the source
Rattus norvegicus [4] = assay: Antiinflammatory activity in edema by Carrageenan pleurisy assay by oral administration at 20 mg/kg.
Outline: (§4)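 Rat carrageenan pleurisy, 3 h. Single oral dose of 20 mg/kg, with separate read-outs for pleural cell counts and edema as percent inhibition. Each compound tested two or three times; average variation approximately 10%.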

Rattus norvegicus [5] = assay: Antiinflammatory activity in cells by Carrageenan pleurisy assay by oral administration at 20 mg/kg.; outline: as §4
Mus musculus [6] = assay: Effective dose required for muscle relaxation by oral administration in mouse using Straub-tail (ST) assay.
Outline: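 Mouse morphine-induced Straub tail assay, scoring inhibition of sacro-coccygeus dorsalis contraction. Dosed ip or po, generally at a minimum of three doses with N = 6 animals per dose group.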

Rattus norvegicus [7] = assay: Effective dose required for analgesic activity by trypsin-induced hyperalgesia assay at 20 mg/kg by oral administration in rats
Outline: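 Rat trypsin-induced hyperalgesia (mild analgesia) with oral dosing. ED50 reported in mg/kg po. Each compound tested two or three times; average variation approximately 5%.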

Mus musculus [8] = organism: Mus musculus; assay: Ratio of rotarod to Straub-tail activity, which indicates the dose exhibiting muscle relaxant activity versus that producing sedation.
Outline: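 Ratio of rotorod ED50 (po) to Straub tail ED50 (po), both measured in mice with oral dosing. Indicates separation between the muscle-relaxant dose and the sedating dose.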

Mus musculus [9] = assay: Sedation caused by oral administration was estimated using rotarod (RR) assay.
Outline: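 Mouse rotorod test for sedation, oral dosing, generally at a minimum of three doses with N = 6 animals per dose group.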

Rattus norvegicus [10] = assay: Percent inhibition for analgesic activity by trypsin-induced hyperalgesia assay at 20 mg/kg by oral administration in rats; outline: as §3

SMILES | inhibition in vivo at 100 mg/kg (Mus musculus [1]) [%] | inhibition in vivo at 20 mg/kg (Rattus norvegicus [2]) [%] | inhibition in vivo at 100 mg/kg (Mus musculus [3]) [%] | inhibition in vivo at 20 mg/kg (Rattus norvegicus [4]) [%] | inhibition in vivo at 20 mg/kg (Rattus norvegicus [5]) [%] | ED50 (Mus musculus [6]) [mg/kg] | ED50 (Rattus norvegicus [7]) [mg/kg] | Ratio (Mus musculus [8]) | ED50 (Mus musculus [9]) [mg/kg] | inhibition in vivo at 20 mg/kg (Rattus norvegicus [10]) [%] | ED50 (Mus musculus [3]) [mg/kg]
O=C(/C=C1\CCc2ccc(Cl)cc21)NC1CC1 | 50 |  |  |  |  |  |  |  |  |  | 
O=C(/C=C1\CCc2c1ccc(F)c2F)NC1CC1 |  | 11 | 100 | 27 | 27 | 62 |  |  |  |  | 
CCN(C)C(=O)/C=C1\CCc2ccc(F)cc21 | 100 | 77 |  | 44 | 20 | 100 |  |  |  |  | 
O=C(/C=C1\CCc2ccc(F)cc21)N1CCOCC1 | 100 |  |  | 31 | 7 | 90 |  |  |  |  | 
CNC(=O)/C=C1\CCc2ccc(F)cc21 |  | 58 | 50 | 38 | 45 |  | 25 |  |  |  | 
O=C(/C=C1\CCc2ccc(F)cc21)N1CCC1 | 33 | 7 |  | 0 | 14 |  |  |  |  |  | 
CNC(=O)/C=C1\CCc2ccc(Cl)cc21 | 16 | 17 |  | 25 | 0 |  |  |  |  |  | 
O=C(/C=C1\CCc2c(F)cc(F)cc21)NC1CC1 | 100 |  |  | 28 | 38 | 62 |  | 1 | 62 |  | 
O=C(/C=C1\CCc2cc(Cl)ccc21)NC1CC1 | 17 |  |  | 29 | 34 |  |  |  |  |  | 
COc1ccc2c(c1)/C(=C/C(N)=O)CC2 |  |  | 0 | 3 | 1 |  |  |  |  |  | 
CNC(=O)/C=C1\CCc2ccc(Br)cc21 | 0 | 4 |  | 53 | 44 |  |  |  |  |  | 
CN(C)C(=O)/C=C1\CCc2c(F)cc(F)cc21 | 100 |  |  |  |  | 50 |  | 2 | 100 | 75 | 
O=C(/C=C1\CCc2c(Cl)cccc21)NC1CC1 | 100 |  |  | 45 | 28 | 58 |  | 1.1 | 66 |  | 
O=C(/C=C1\CCc2ccc(F)cc21)NCCO | 50 | 33 |  | 78 | 42 |  |  |  |  |  | 
NC(=O)/C=C1\CCc2cc(Cl)ccc21 |  | 42 | 0 | 29 | 30 |  | 30 |  |  |  | 
O=C(/C=C1/CCc2ccc(Cl)cc21)NC1CC1 |  |  | 0 |  |  |  |  |  |  |  | 
NC(=O)/C=C1\CCc2cc(F)ccc21 |  |  | 100 | 42 | 54 | 56 |  | >~2 | > 100 |  | 
O=C(/C=C1\CCc2c(F)cc(F)cc21)NCCO |  |  | 83 |  |  | 100 |  |  |  | 27 | 
NC(=O)/C=C1\CCc2c(F)ccc(F)c21 | 100 | 83 |  | 67 | 67 | 56 | 8 | 1.6 | 89 |  | 
CCN(C)C(=O)/C=C1\CCc2c(F)cc(F)cc21 | 100 |  |  |  |  | 56 |  | 1.3 | 73 |  | 
N#Cc1ccc2c(c1)/C(=C/C(N)=O)CC2 |  | 21 |  |  |  |  |  |  |  |  | 33
CC(C)NC(=O)/C=C1\CCc2ccc(F)cc21 | 100 | 83 |  | 71 | 45 | 96 | 9 |  | > 100 |  | 
NC(=O)/C=C1\CCc2c1ccc(F)c2F | 100 | 41 |  | 82 | 77 | 45 |  | 1.1 | 50 |  | 
COc1ccc2c(c1)CC/C2=C\C(N)=O | 17 | 13 |  | 25 | 18 |  |  |  |  |  | 
